Compounds with a hit are over-represented: about 4.2% of the library has one in this group of screens.
WT yeast gro inh – growth inhibition of WT strain, primary screen, mitochondrial fusion inhibitor project, WT and mutant strains, chemical genetic | mitochondrial fusion phenotypic screen | actives 2.1% (n = 190,000) | inhibition, % at 10 µM; in the data active = inhibition above about 58%; tested in S. cerevisiae
Autophagy HCS – autophagy modulators in MEF cells, primary screen, imaging, high-content, MEF GFP-LC3; MEF GFP-LC3 puncta imaging; test concentration mostly 10 µM; calls only at 10 µM (by protocol); actives 0.98% (n = 190,000); AID 463193, 2010;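 active = percentage of spot-positive cells more than 3 SD above its plate mean, without a fluorescence outlier flag or 80% toxicity; inconclusive = no clear call, values can overlap the other calls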;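 also: spot-positive cell cutoff set from DMSO-treated cells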
KCC2 mod – KCC2 cotransporter modulators, thallium flux, primary screen, cell-based, HEK293 KCC2, FluoZin-2 fluorescence, MLSMR. AID 1456, 2008. Solute carrier family 12 member 5 (Homo sapiens), Q9H2X9. B-score of Tl+ flux slope (higher = more flux/activation; lower = inhibition) at 10 µM. KCC2 cells, thallium flux FluoZin-2 fluorescence. actives 2.2% (n = 190,000);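 active = thallium flux slope and its plate-corrected score both differing from the plate sample mean at a set confidence after two filtering rounds, in either direction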;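 also: slope of fluorescence scaled to starting intensity during 10 to 20 s after thallium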
Target sequence (Q9H2X9 whole entry, looked up): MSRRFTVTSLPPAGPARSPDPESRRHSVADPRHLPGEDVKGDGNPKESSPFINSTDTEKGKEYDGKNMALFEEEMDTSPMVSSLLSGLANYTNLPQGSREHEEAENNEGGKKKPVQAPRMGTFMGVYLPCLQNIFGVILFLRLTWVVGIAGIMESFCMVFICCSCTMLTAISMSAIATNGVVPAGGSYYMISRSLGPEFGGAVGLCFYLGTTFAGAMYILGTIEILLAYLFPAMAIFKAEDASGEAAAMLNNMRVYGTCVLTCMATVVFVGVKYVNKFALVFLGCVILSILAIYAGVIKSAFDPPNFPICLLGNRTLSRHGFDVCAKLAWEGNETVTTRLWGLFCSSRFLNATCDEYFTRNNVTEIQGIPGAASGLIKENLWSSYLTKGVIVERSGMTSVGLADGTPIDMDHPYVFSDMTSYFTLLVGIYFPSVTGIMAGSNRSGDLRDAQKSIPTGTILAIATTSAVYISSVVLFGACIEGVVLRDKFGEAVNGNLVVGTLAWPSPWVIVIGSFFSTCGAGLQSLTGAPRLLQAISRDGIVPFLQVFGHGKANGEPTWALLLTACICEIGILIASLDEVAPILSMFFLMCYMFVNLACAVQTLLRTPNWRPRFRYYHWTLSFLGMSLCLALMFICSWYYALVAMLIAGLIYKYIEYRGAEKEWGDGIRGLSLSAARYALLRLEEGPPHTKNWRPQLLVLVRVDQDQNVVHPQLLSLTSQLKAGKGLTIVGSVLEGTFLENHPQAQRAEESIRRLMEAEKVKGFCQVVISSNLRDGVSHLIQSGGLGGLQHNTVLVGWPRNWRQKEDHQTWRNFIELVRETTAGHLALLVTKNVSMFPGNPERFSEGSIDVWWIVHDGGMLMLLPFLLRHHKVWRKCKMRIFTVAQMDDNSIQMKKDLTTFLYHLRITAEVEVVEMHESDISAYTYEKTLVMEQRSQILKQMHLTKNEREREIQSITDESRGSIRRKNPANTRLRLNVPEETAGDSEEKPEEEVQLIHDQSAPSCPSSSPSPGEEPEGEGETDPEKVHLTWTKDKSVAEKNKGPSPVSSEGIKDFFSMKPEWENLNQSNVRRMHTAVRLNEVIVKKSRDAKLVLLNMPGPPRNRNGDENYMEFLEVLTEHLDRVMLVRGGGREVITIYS
Rad51 HR inh – human RAD51 strand exchange inhibitors, primary screen, biochemical, fluorescence; inhibition, % at 10 µM; hRad51 DNA strand exchange, fluorescence dequenching; actives 0.085% (n = 200,000); AID 1385, 2008;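 active = inhibition above 40% at the single screening dose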;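 also: 0% = DMSO control wells and 100% = blanks with heterologous ssDNA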
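Read-out basis: percent inhibition relative to plate controls and blanks / Assay system: human Rad51 nucleoprotein filaments preassembled on unlabelled ssDNA / Timing: filaments 15 min 37 °C, then compound 30 min / Control set: per-plate controls and blanks / Technique: fluorescence dequenching at 485/520 nm / Compound: 10 µM final, single point / Also added: Fluorescein- and BHQ1-tagged 47-mer duplex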
SKKanGAS inh – S. pyogenes SKKanGAS growth inhibitors in kanamycin, primary screen, streptokinase expression inhibitor project, SKKanGAS strain, BacTiter-Glo luminescence; 6 h; inhibition, % at 7.5 µM; actives 1.3% (n = 300,000); AID 1662, 2009;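 active = mean replicate score, as percent of positive control median, at least 50; inconclusive = mean below 50 but one replicate at or above 50; inactive = mean and every replicate below 50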;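 also: strain carries kanamycin resistance gene driven by streptokinase promoter and grows in 40 µg/ml kanamycin; loss of luminescence reflects streptokinase promoter inhibition or plain growth inhibition; 0% = median of DMSO wells and 100% = positive control at its reference dose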
Insulin prom up – insulin promoter activators in MIN6 cells, imaging, high-content screening, mouse beta cells; z-score at 5 µM; actives 0.3% (n = 190,000); MIN6 insulin promoter-GFP reporter; stronger effect = higher value;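 active = z-score above 3 at 5 µM with at least 500 cells counted in the well; inconclusive = wells under 500 cells, flagged as cytotoxic or low count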
* = called active by the depositor; i = inactive; ? = inconclusive; . = not tested or not shown; + = active, no number.

SMILES | WT yeast gro inh | Autophagy HCS | KCC2 mod | Rad51 HR inh | SKKanGAS inh | Insulin prom up
COC(=O)CN1C(=O)C2(C(C#N)=C(N)Oc3n[nH]c(-c4cccs4)c32)c2ccccc21 (centres undefined) | 21 | i | 0.05 | 3 | 2 | -0.45
COc1ccc(CN(C)C(c2ccccc2)c2nnnn2-c2ccccc2C)c(OC)c1C (centres undefined) | 74* | i | 0.047 | -10 | 40 | -0.29
COc1cc2c3nnc(-c4ccc(F)cc4)c-3cn(Cc3ccccc3)c2cc1OC | -4 | + | . | -5 | 7 | .
N#Cc1ccc(CN2CCN(C(=O)Cn3nc(C(N)=O)c4ccccc4c3=O)CC2)cc1 | . | . | . | . | -2 | .
CC(NC(=S)Nc1cccc(C(F)(F)F)c1)C(C)(C)C (centres undefined) | 70* | i | -0.013 | -3 | 10 | -0.57
O=C(CC(C(=O)NCc1ccccc1)c1nc2ccccc2c(=O)[nH]1)NCc1ccccc1 (centres undefined) | . | . | . | -8 | 0 | 0.22
O=C1CCN(Cc2nc(-c3ccc(Cl)cc3)no2)CCN1 | 6 | i | . | -28 | 11 | 0.92
N#CC1(NC(=O)COC(=O)c2ccccc2SCC(=O)N2CCCC2)CCCCC1 | . | . | . | . | 1 | .
Cc1cc(C)c2[nH]c(O)c(N=Nc3ccc(C(=O)O)cc3)c2c1 | . | . | . | . | 74* | .
Cc1cc(Br)ccc1NC(=O)CN(C)C(=O)c1cc([N+](=O)[O-])ccc1N1CCOCC1 | . | . | . | . | -1 | .
N#Cc1cc(Cl)c(NCC2CCCO2)cc1C#N (centres undefined) | . | . | . | . | -1 | .
CC1CCCC2(C1)NC(=S)N(c1ccccc1)N2 (centres undefined) | 30 | i | 0.3 | -8 | 0 | 1.6
O=C1c2nccnc2C(=O)N1c1ccc(F)cc1 | 11 | i | -0.4 | -13 | . | 0.22
O=C(OC(c1ccc(NS(=O)(=O)c2ccccc2)cc1)(C(F)(F)F)C(F)(F)F)c1ccccc1 | 87* | i | -2.5 | -4 | 2 | 0.53
CC(C)(C)OC(=O)[C@H](Cc1ccccc1)NC(=O)c1[nH]cnc1C(=O)Nc1cccc(Cl)c1 | . | . | 0.42 | -8 | 72* | -0.83
N#CC(C(=O)NC1CCCCC1)c1nc2ccccc2nc1N1CCN(c2ccc(F)cc2)CC1 (centres undefined) | 15 | + | -0.12 | -38 | 2 | -0.02
CCc1ccc(-c2nn(Cc3ccccc3)cc2/C=C/C(=O)O)cc1 | 0 | i | . | 10 | 0 | -0.41
COc1ccc2c(c1)c(=O)oc1c(C)c(OCc3cc(C(=O)O)oc3C)ccc12 | 19 | i | -1.5 | 8 | 35 | -0.03
S=C1N(c2ccccc2)C(c2ccc(Br)cc2)N2CCCN12 (centres undefined) | . | . | -1.2 | 7 | 1 | -0.18
Cc1ccc(S(=O)(=O)N2CCOCC2)cc1C(=O)OC(C)C(=O)c1ccccc1 (centres undefined) | . | . | . | . | -5 | .
c1ccc(-c2nnsc2-c2ccccc2)cc1 | . | . | . | . | 11 | .
CCN(CC)c1ncnc2scc(C3COc4ccccc4O3)c12 (centres undefined) | 85* | i | -0.44 | -6 | 9 | -1.2
O=C(O)c1ccccc1N/N=C/c1cc(Br)cc(Br)c1O | . | . | 2.3 | 10 | 58* | 0.08
COc1ccc(-c2cc(C3CC3)nc(SCC(=O)c3cccs3)c2C#N)cc1 | 7 | + | 0.75 | -21 | -14 | 0.33
Clc1ccc(SCc2cc(Cl)nc(-c3ccccc3)n2)cc1 | . | i | 1.1 | -1 | 67* | .
SMILES | WT yeast gro inh | Autophagy HCS | KCC2 mod | Rad51 HR inh | SKKanGAS inh | Insulin prom up
COCCCNC(=O)c1cccc(C(=O)NCCCOC)c1 | 66* | i | . | 0 | -5 | 0.35
O=C(Nc1ccc(OC(F)(F)F)cc1)Nc1cccc([N+](=O)[O-])c1 | 80* | i | 0.69 | 7 | 19 | -4.6
Cc1cccc(Nc2nc(NCc3ccco3)c3ccccc3n2)c1 | 98* | i | 0.47 | -6 | 19 | 0.16
OCCNCc1ccc(OCc2ccc(Cl)cc2Cl)cc1 | 75* | i | 1.4 | -9 | 8 | -0.91
Cc1ccsc1C1C(C#N)=C(N)OC2=C1C(=O)CCC2 (centres undefined) | -2 | + | . | -3 | -7 | .
Cn1c(=O)c2c(nc(N3CCOCC3)n2C/C=C/c2ccccc2)n(C)c1=O | . | . | 1.1 | 0 | -2 | -0.66
COc1cc(/C=N/NC(=O)c2cccc(NC(=O)c3ccccc3)c2)ccc1O | . | . | . | . | -1 | .
CCOC(=O)C1=C(C)Nc2ccc(C)cc2S1 | -1 | i | . | 5 | 3 | 0.31
O=C(NNC(=O)C1CCCCC1)c1ccncc1 | . | . | . | . | -11 | .
O=C1Nc2ccccc2C(=O)N2C[C@@H](O)C[C@H]12 | . | . | . | . | 10 | .
COc1cc(/C=C(/C#N)c2ccc(F)cc2)ccc1Oc1ccc([N+](=O)[O-])cn1 | -1 | i | 0.036 | . | 7 | -0.29
C=C(C)COc1ccc(-c2nc(N)ncc2-c2ccc(Cl)cc2)c(O)c1 | . | . | . | . | 99* | .
Cc1cccc(C)c1N1C(=O)CCC(C)(C)C1=O | . | . | . | . | 2 | .
CN1/C(=C\C(=O)c2cccnc2)C(C)(C)c2ccccc21 | -4 | i | -0.65 | . | 0 | -0.32
COC(=O)C(Cc1ccc(O)cc1)NC(=O)c1ccccc1 (centres undefined) | -9 | i | . | -2 | -4 | -0.26
Cc1nc2cc(N3CCCCC3)c(NC(=O)c3ccncc3)cc2c(=O)n1Cc1ccc(Cl)cc1 | 3 | + | 2.8 | . | 13 | .
Cc1ccccc1Cn1ccc(=NCc2ccccc2)cc1 | 13 | i | -0.28 | 3 | -1 | ?
Cc1cc2[nH]c(=O)c(=O)[nH]c2cc1S(=O)(=O)Nc1cccc(Cl)c1 | . | . | . | . | 3 | .
c1ccc(OCc2nc3c4c(ncn3n2)-c2ccccc2CC42CCCC2)cc1 | 13 | i | 0.68 | . | 52* | -0.12
COC(=O)c1ccc(C(NC(=O)c2cccnc2)NC(=O)c2cccnc2)cc1 | 3 | + | -0.75 | 1 | 1 | -0.49
Cc1nn(-c2ccccc2)c(C)c1NC(=O)c1ccc(S(=O)(=O)N2CCCC2)cc1 | 74* | i | 0.033 | -6 | 1 | 0
CS(=O)(=O)c1ccc2nc(NC(=O)c3ccco3)sc2c1 | 26 | . | 1.2 | 2 | 2 | 0.41
CCCCCCCOC(=O)C[N+](C)(C)CCOC1CC2CCC1(C)C2(C)C (centres undefined) | 78* | i | 1.4 | 7 | ? | ?
CN(C)S(=O)(=O)c1ccc(-c2csc(N/N=C/c3ccc(O)cc3)n2)cc1 | . | . | 0.032 | 6 | 65* | ?
COc1cccc(C2NC(c3cccc(OC)c3O)C(C)C(=O)C2C)c1O (centres undefined) | . | i | -1.5 | -2 | 12 | .
COc1ccc(-c2nc(C)ncc2N=Nc2ccccc2)cc1 | 98* | i | . | 2 | -12 | .

High-throughput results as filed in PubChem BioAssay.
